Data set [1] can be described thus: Metabolic stability in rat plasma assessed as compound remaining at 37 degC measured after 15 mins by reverse-phase HPLC analysis.
Data set [2] in a line: Selectivity ratio of Ki for KOR in guinea pig brain membrane to Ki for MOR in rat brain membrane. Format: cell membranes.
For the next data set, the species on record is Rattus norvegicus. The data set can be described thus: Selectivity ratio of Ki for DOR in rat brain membrane to Ki for MOR in rat brain membrane. Format: cell membranes.
Data set [3] can be described thus: AUC in CD-1 mouse plasma at 2 mg/kg, iv by LC-MS/MS analysis. Format: ADME, organism-based. The procedure, abridged:
(§1)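 Male CD1 mice (27 g) given 2 mg/kg iv in saline; brain and plasma sampled at 5, 15, 30, 60, 120 and 240 min. Brain homogenised in PBS pH 7.4, plasma proteins precipitated with acetonitrile/methanol (1:1). Quantitation by LC–MS/MS against internal standard, with standard curves extracted from brain homogenate and fitted by 1/x-weighted linear regression. AUCs were taken from concentration–time curves.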

A short description of data set [4]: AUC in CD-1 mouse brain at 2 mg/kg, iv by LC-MS/MS analysis. Conditions: in vivo. Format: ADME, organism-based. The procedure, abridged:
as §1

Data set [5] can be described thus: Cmax in CD-1 mouse brain at 2 mg/kg, iv measured after 30 mins by LC-MS/MS analysis. Format: ADME, organism-based. Further details: dose 2 mg/kg, route intravenous. A digest of the protocol: as §1
Data set [6] can be described thus: Metabolic stability in rat plasma at 37 degC measured up to 48 hrs by reverse-phase HPLC analysis. In kind it is ADME, cell-free. A digest of the protocol:
(§2)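 Peptide at 0.5 mg/mL in 0.01 M phosphate buffer pH 7.4 mixed 1:1 with rat plasma supernatant and incubated at 37 °C. Samples taken at 0, 5, 10, 15, 30 min and 1, 2, 3, 24, 48 h, quenched with acetonitrile and 2% TFA/water. Analysed by reversed-phase C18 HPLC; peak areas expressed as percent of initial.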

The target of data set [7] is Delta-type opioid receptor (Mus musculus) (UniProt P32300). Kind of data set: Partial agonist activity at delta opioid receptor in mouse vas deferens assessed as inhibition of electrically-stimulated muscle contraction. A digest of the protocol: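 Mouse vas deferens preparation. A [Leu5]enkephalin dose–response curve was run on each preparation as standard, and test IC50 values were normalised to it. Mean of three to four determinations ± SEM.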
Delta-type opioid receptor (Mus musculus), sequence (P32300 whole entry): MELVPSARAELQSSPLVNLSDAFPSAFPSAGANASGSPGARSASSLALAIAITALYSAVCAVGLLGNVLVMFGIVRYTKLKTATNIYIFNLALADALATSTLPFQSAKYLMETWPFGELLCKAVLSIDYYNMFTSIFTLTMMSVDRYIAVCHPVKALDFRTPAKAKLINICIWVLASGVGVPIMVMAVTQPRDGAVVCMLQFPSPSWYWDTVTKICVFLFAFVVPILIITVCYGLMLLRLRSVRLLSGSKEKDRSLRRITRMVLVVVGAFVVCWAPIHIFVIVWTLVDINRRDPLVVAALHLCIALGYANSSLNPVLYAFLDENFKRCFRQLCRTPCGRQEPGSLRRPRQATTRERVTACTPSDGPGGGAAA

The target in data set [8] is Mu-type opioid receptor (Cavia porcellus) (UniProt P97266). The data set can be described thus: Antagonist activity at MOR in guinea pig ileum assessed as inhibition of TAPP-induced muscle contractions. A digest of the protocol: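 Guinea pig ileum preparation. Ke was derived from the ratio of TAPP IC50 with and without a fixed antagonist concentration. Mean of three to four determinations ± SEM.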
Mu-type opioid receptor (Cavia porcellus), sequence (P97266 whole entry): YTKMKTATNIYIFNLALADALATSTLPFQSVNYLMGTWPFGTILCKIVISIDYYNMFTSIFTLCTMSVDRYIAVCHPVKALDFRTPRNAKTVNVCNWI

The target of data set [9] is Mu-type opioid receptor (Cavia porcellus, UniProt P97266). The data set can be described thus: Agonist activity at MOR in guinea pig ileum assessed as inhibition of electrically-stimulated muscle contractions. A digest of the protocol:
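Isolated guinea pig ileum preparation; each preparation received a [Leu⁵]enkephalin standard dose–response curve. IC50 values came from concentration–response curves and were normalized to that standard. Values are the mean of three to four determinations ± SEM.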

Data set [10] is described as follows: Metabolic stability in rat plasma assessed as compound degradation at 37 degC measured after 2 hrs by reverse-phase HPLC analysis. Format: ADME, cell-free. As to conditions: read-out: Drug degradation. The procedure, abridged:
as §2

Data set [11] has as its target Kappa-type opioid receptor (Cavia porcellus, UniProt P41144). The data set can be described thus: Displacement of [3H]U69,593 from KOR in guinea pig brain membrane measured after 2 hrs. Format: cell membranes. A digest of the protocol:
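Guinea pig brain membranes incubated 2 h at 0 °C with 0.80 nM [3H]U69,593. […] Values are the mean of three to four determinations ± SEM.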

Data set [12] deals with Delta-type opioid receptor (Rattus norvegicus, UniProt P33533). Kind of data set: Displacement of [3H]DSLET from DOR in rat brain membrane measured after 2 hrs. Format: cell membranes.
Delta-type opioid receptor, sequence (P33533 whole entry): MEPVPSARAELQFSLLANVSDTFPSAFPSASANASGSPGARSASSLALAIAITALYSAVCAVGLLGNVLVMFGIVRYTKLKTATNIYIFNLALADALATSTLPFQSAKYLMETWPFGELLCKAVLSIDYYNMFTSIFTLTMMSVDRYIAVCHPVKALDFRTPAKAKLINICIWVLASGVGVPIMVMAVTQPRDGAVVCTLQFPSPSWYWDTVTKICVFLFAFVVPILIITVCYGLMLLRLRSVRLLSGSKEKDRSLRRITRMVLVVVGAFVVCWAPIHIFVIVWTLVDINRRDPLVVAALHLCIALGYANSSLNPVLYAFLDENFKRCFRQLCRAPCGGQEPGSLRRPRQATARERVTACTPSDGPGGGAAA
For data set [13], the target named is Mu-type opioid receptor (Rattus norvegicus, UniProt P33535). The data set can be described thus: Displacement of [3H]DAMGO from MOR in rat brain membrane measured after 2 hrs. In kind it is cell membranes.
Mu-type opioid receptor (Rattus norvegicus, UniProt P33535), sequence (P33535 whole entry): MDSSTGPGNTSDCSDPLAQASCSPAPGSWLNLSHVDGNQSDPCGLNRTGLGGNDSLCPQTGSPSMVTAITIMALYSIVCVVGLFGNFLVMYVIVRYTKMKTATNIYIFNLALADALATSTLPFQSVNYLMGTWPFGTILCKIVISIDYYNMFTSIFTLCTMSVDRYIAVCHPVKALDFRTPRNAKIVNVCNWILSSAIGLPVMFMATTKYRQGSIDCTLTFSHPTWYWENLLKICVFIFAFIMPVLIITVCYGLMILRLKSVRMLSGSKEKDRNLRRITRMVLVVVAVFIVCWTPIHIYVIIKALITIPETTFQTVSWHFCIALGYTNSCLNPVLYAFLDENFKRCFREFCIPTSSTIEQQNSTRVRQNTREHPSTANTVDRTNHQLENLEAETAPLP
The target of data set [14] is Kappa-type opioid receptor (Cavia porcellus) (UniProt P41144). Kind of data set: Antagonist activity at KOR in guinea pig ileum assessed as inhibition of U50,488-induced muscle contractions.
Kappa-type opioid receptor (Cavia porcellus), sequence (P41144 whole entry): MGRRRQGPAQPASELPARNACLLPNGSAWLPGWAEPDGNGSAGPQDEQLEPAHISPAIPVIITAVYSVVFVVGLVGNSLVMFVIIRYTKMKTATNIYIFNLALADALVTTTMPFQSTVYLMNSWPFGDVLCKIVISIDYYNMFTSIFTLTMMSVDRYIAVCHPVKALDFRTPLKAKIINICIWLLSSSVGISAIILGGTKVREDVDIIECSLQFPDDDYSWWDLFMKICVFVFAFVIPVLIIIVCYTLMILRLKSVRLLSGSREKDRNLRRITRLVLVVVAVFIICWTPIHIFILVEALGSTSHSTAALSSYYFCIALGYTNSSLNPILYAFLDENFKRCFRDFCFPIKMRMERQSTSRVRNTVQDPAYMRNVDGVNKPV

Each structure is given as a SMILES string. pIC50, pKi: −log10 of the molar value. The source made the active and inactive calls. The rule behind the calls is not given here.

Kappa-type opioid receptor, sequence (P41144 whole entry): as above
Mu-type opioid receptor (Cavia porcellus, UniProt P97266), sequence (P97266 whole entry): as the sequence (P97266 whole entry) above

`CC(C)C[C@H](NC(=O)[C@H](Cc1ccccc1)NC(=O)CNC(=O)CNC(=O)[C@@H](N)Cc1ccc(O)cc1)C(=O)O` [ENKEPHALIN]: in [1], the amount remaining at 0.25 h is less than 15%.

Turning to `Cc1cc(O)cc(C)c1C[C@@H]1NC(=O)[C@H](CCCCN)NC(=O)[C@H](Cc2ccccc2)NC(=O)[C@@H](CCCNC(N)=O)NC1=O`, the Ratio Ki was 165 in data set [2] and 52 in the data set filed under Rattus norvegicus.

`Cc1cc(O)cc(C)c1C[C@@H]1NC(=O)[C@H](CCCCN)NC(=O)[C@H](Cc2ccccc2)NC(=O)[C@@H](CCCNC(=N)N)NC1=O`: the AUC was 0.505 ng·h/mL in data set [3] and 0.052 µg·min/g in [4]. For the same compound, the highest level in data set [5] (Cmax) was 0.6 ng/g. Also, in data set [6], the Stability result is “Stable”.

For the compound `Cc1cc(O)cc(C)c1C[C@@H]1NC(=O)[C@H](CCCCN)NC(=O)[C@H](Cc2ccccc2)NC(=O)[C@@H](CCCCNC(=N)N)NC1=O`, the Ratio Ki worked out at 23 in data set [2] and 25 in the data set filed under Rattus norvegicus. Besides, the result in data set [7] was Active.

On to `Cc1cc(O)cc(C)c1C[C@@H]1NC(=O)C(CCCN)NC(=O)[C@H](Cc2ccccc2)NC(=O)[C@@H](CCCNC(=N)N)NC1=O` (stereo partly drawn), for which, in [7], the outcome was Active. Moreover, in [8], the Ke is 16.8 nM.

As to `Cc1cc(O)cc(C)c1C[C@@H]1NC[C@H](CCCCN)NC(=O)[C@H](Cc2ccccc2)NC(=O)[C@@H](CCCNC(=N)N)NC1=O`, at Mu-type opioid receptor [9], the pIC50 was 5.60. In addition, the Ratio Ki in [2] came out at 7; in the data set listed under Rattus norvegicus it was 47. Besides, the result in data set [7] was Active.

Take `CCCC[C@@H]1NC(=O)[C@H](Cc2ccccc2)NC(=O)[C@@H](CCCNC(=N)N)NC(=O)[C@H](Cc2c(C)cc(O)cc2C)NC1=O`: the outcome in data set [7] was Active.

Consider `C[C@@H](O)[C@H](NC(=O)[C@H]1NC(=O)[C@H]([C@@H](C)O)NC(=O)[C@H](CCCN)NC(=O)[C@@H](Cc2c[nH]c3ccccc23)NC(=O)[C@H](Cc2ccc(O)cc2)NC(=O)[C@@H](NC(=O)[C@H](N)Cc2ccccc2)CSSC1(C)C)C(N)=O`, for which the metabolised at 2 h in data set [10] was determined as 25%. The negative logarithm of the Ki (pKi) in data set [11] was 4.83; in [12] it was 6.59. Also, in data set [7], the outcome was Active.

For `Cc1cc(O)cc(C)c1C[C@@H]1NC(=O)C[C@H](CCCCN)NC(=O)[C@H](Cc2ccccc2)NC(=O)[C@@H](CCCNC(=N)N)NC1=O`, the pKi is 9.91 at Mu-type opioid receptor [13], 9.10 in [11] and 7.78 in [12]. The Ke came to 18.2 nM in [14] and 10.5 nM in [8]. Moreover, the Ratio Ki in data set [2] was 6; in the data set filed under Rattus norvegicus, 135.

The values are drawn from ChEMBL document CHEMBL3862004, “A Cyclic Tetrapeptide ("Cyclodal") and Its Mirror-Image Isomer Are Both High-Affinity μ Opioid Receptor Antagonists” (J Med Chem, 2016).
